From ChEMBL document CHEMBL3259814, “Synthesis and biological evaluation of compounds which contain pyrazole, thiazole and naphthalene ring as antitumor agents” (Bioorg Med Chem Lett, 2014)
Active and inactive are the calls of the source. The rule behind the calls is not given here.

Key:
[1] = test system: HepG2; assay: cells; assay type: functional, cell-based; settings: Homo sapiens;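 also: antiproliferative effect read out as growth inhibition by CCK8 assay, measured after 24–48 h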
[2] = Antiproliferative activity against human BGC823 cells assessed as growth inhibition after 24 to 48 hrs by CCK8 assay; assay type: functional, cell-based; settings: BGC-823
Summary of the method: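 The CCK8 assay was run on BGC823 cells alongside HeLa and HepG2 cells. Inhibition of cell proliferation was reported as IC50.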

[3] = test system: HeLa; assay: cells; assay type: functional, cell-based; settings: Homo sapiens
[4] = biological target: Epidermal growth factor receptor (Homo sapiens, UniProt P00533); assay type: cell-based, Sf-9
[5] = Antiproliferative activity against human macrophages assessed as alteration in cell morphology after 24 hrs by CCK8 assay; assay type: cell-based, Macrophage
[6] = test system: HeLa; assay: Toxicity against human HeLa cells assessed as survival at 0.14 uM by CCK8 assay; assay type: cell-based
Summary of the method: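 HeLa survival ratio was measured against compound concentration by CCK8 assay, including 0.14 µM. This was done before the migration testing.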

[7] = test system: HeLa; assay: Antimetastatic activity against human HeLa cells at 0.08 to 0.12 uM by transwell migration assay; assay type: functional, cell-based
Summary of the method: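 HeLa cell migration was tested at 0.08, 0.10 and 0.12 µM. Migrating cells are expressed as a percentage of an untreated control set at 100%. Data are mean ± SD, with p < 0.05 versus control.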

Chain of Epidermal growth factor receptor (P00533 whole entry): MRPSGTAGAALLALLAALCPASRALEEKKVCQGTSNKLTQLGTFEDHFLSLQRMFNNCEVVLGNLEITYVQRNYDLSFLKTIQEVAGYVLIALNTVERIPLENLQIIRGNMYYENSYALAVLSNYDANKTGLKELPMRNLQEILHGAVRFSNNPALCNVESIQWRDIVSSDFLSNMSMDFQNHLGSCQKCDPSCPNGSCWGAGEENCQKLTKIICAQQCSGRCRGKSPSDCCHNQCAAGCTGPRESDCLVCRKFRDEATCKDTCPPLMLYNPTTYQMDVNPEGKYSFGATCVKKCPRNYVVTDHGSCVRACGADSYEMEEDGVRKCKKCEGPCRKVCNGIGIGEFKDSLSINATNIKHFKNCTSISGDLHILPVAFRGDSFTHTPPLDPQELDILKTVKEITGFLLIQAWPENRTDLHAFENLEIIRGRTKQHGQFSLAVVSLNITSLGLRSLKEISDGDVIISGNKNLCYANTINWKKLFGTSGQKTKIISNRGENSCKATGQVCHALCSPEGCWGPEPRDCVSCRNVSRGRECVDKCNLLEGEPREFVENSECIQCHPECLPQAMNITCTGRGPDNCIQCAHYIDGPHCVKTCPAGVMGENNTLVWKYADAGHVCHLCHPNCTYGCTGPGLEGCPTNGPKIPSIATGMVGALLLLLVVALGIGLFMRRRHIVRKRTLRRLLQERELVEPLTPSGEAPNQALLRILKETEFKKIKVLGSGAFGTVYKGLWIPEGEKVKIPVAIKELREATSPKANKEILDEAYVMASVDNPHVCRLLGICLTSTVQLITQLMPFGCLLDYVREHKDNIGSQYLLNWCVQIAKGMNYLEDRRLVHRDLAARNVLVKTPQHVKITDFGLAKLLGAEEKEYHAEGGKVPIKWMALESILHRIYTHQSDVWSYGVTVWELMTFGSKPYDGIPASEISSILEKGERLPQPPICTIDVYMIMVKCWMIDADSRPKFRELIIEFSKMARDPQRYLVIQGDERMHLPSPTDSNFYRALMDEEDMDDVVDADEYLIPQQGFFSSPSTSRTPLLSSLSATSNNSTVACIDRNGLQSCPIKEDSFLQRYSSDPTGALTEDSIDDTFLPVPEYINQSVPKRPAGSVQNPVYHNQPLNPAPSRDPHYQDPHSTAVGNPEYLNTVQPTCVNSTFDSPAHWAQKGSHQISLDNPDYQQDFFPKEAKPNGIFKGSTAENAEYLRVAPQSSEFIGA

SMILES	IC50 [1] [µM]	IC50 [2] [µM]	IC50 [3] [µM]	IC50 [4] [µM]	CC50 at 24 h [5] [µM]	Activity [6]	Activity [7]
O=C1CSC(N2N=C(c3ccc(F)cc3)CC2c2ccc3ccccc3c2)=N1 (centres undefined)	24.1	14.9	9.17				
COc1ccc(C2=NN(C3=NC(=O)CS3)C(c3cccc4ccccc34)C2)cc1 (centres undefined)	7.85	8.21	2.54	5.53	273		
O=C1CSC(N2N=C(c3ccc(Cl)cc3)CC2c2ccc3ccccc3c2)=N1 (centres undefined)	20.4	13.2	6.32				
Cc1ccc(C2=NN(C3=NC(=O)CS3)C(c3ccc4ccccc4c3)C2)cc1 (centres undefined)	12.7	7.79	1.76	3.25			
O=C1CSC(N2N=C(c3ccc(Br)cc3)CC2c2cccc3ccccc23)=N1 (centres undefined)	13.4	14.6	5.81				
O=C1CSC(N2N=C(c3ccc(Cl)cc3)CC2c2cccc3ccccc23)=N1 (centres undefined)	16.4	16.4	8.84				
O=C1CSC(N2N=C(c3ccc(Br)cc3)CC2c2ccc3ccccc3c2)=N1 (centres undefined)	18.2	11.7	4.22				
Cc1ccc(C2=NN(C3=NC(=O)CS3)C(c3cccc4ccccc34)C2)cc1C (centres undefined)	5.94	7.11	1.33	1.32	383		
O=C1CSC(N2N=C(c3ccccc3)CC2c2ccc3ccccc3c2)=N1 (centres undefined)	15.7	8.86	3.18	6.31	345		
Cc1ccc(C2=NN(C3=NC(=O)CS3)C(c3cccc4ccccc34)C2)cc1 (centres undefined)	8.66	10	3.21				
Cc1ccc(C2=NN(C3=NC(=O)CS3)C(c3ccc4ccccc4c3)C2)cc1C (centres undefined)	8.49	6.02	0.86	0.12	397	Non-toxic	Active
O=C1CSC(N2N=C(c3ccc(F)cc3)CC2c2cccc3ccccc23)=N1 (centres undefined)	19.5	19.3	11.2				
COc1ccc(C2=NN(C3=NC(=O)CS3)C(c3ccc4ccccc4c3)C2)cc1 (centres undefined)	10.4	6.94	1.48		363		
O=C1CSC(N2N=C(c3ccccc3)CC2c2cccc3ccccc23)=N1 (centres undefined)	10.1	11.2	4.62				
